Source: PubChem BioAssay
PKD1 inh – PKD1 (human) kinase inhibition | PKD1 kinase fluorescence polarization assay | inhibition, % (concentration not given with the values) | 200,000 tested, 0.056% active | AID 797
Target sequence (Q15139 whole entry, looked up): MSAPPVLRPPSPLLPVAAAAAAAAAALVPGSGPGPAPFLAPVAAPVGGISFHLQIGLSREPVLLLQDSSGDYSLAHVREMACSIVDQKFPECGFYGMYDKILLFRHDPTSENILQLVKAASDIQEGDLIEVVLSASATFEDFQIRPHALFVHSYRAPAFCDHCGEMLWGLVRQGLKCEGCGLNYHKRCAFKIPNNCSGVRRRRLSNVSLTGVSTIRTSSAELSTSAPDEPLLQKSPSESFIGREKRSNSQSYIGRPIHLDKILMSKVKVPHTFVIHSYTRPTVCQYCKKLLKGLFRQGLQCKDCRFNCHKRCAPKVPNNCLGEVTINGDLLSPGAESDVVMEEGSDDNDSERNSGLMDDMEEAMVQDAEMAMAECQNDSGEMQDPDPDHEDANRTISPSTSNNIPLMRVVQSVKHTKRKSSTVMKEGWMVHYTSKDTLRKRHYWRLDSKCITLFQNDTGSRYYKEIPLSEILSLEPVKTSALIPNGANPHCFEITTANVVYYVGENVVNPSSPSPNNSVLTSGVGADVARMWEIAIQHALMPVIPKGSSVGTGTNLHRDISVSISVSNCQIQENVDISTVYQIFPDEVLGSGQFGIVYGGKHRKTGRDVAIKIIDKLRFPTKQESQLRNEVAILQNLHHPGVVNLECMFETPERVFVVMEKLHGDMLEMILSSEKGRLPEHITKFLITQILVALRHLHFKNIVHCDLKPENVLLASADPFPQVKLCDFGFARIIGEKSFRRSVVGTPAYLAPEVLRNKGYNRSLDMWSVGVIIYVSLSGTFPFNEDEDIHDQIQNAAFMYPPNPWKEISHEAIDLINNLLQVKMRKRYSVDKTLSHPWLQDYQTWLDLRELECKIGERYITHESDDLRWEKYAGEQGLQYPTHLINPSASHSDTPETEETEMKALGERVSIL
L major viab – reduces viability of Leishmania major promastigotes; resazurin fluorescence viability; inhibition, % at 10 µM; 200,000 tested, 9% active;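 note: promastigotes grown with compound for 44 hours at 28 °C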
Avidin bead fluor – avidin bead compound fluorescence profile; 220,000 tested, 0.38% active; fluorescence (KMESF) at 10 µM; AID 1775; Avidin beads, compound fluorescence 488/530 nm, flow cytometry; hits give high values; in the data active = fluorescence above about 47
GSH fluor – compound fluoresces at 488/530 nm on GSH beads. GSH beads flow cytometry, compound fluorescence 488/530 nm; hits give high values. fluorescence (KMESF) at 10 µM. 190,000 tested, 0.25% active; in the data active = fluorescence above about 89;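 note: glutathione beads carrying GST-tagged Bcl family fusion proteins plus one bare bead set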
ABCG2 inh – inhibitors of human ABCG2 transporter, ABCB1 counter-screen; Q9UNQ0; IgMXP3 cells, JC-1 efflux, flow cytometry; inhibition, % at 6.6 µM; 190,000 tested, 0.1% active;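 active = inhibition above 80%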
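Test system: IgMXP3 (ABCG2) plus far-red-tagged CCRF-Adr (ABCB1) cells / Amount: 3 million cells/mL in well / Reagent: JC-1 transporter substrate / Timing: 10 min compound exposure, 25 °C / Signal: flow cytometry, 530 nm JC-1 signal / Read-out: percent efflux inhibition, scaled nicardipine 100% to DMSO 0% / Benchmarks: nicardipine as high control, DMSO as low control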
ABCB1 inh – blocks JC-1 efflux by human ABCB1 transporter; inhibition, % at 6.6 µM; P08183; CCRF-Adr cells, flow cytometry; 190,000 tested, 0.067% active; in the data active = inhibition above about 40%;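 note: higher value means more JC-1 retained so stronger ABCB1 efflux block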
L major 1uM – inhibitors of Leishmania major promastigote growth, repeat at 1 uM. shares compounds with L major viab. L. major promastigote growth, resazurin fluorescence, 48 h. inhibition, % at 1 µM. 1,100 tested, 13% active. AID 1258;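 active = inhibition above about 50% in both repeat tests, limit read from the data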
A number is an active result; - = inactive; ? = inconclusive; . = not tested or not shown. The sample as a whole holds a higher share of hits than the screen did. Cut-off read from the data, not from the text of the source, unless noted: active = inhibition above about 50%; inactive = the rest.

SMILES | PKD1 inh | L major viab | Avidin bead fluor | GSH fluor | ABCG2 inh | ABCB1 inh | L major 1uM
Cc1cccc(-n2c3nc(=O)[nH]c(=O)c-3cc3cc([N+](=O)[O-])ccc32)c1 | - | 95.4 | - | - | - | - | -
CSCCC(NC(=O)c1ccccc1Br)C(=O)Nc1ccc(C)cc1 (stereo not given) | - | - | - | - | - | - | .
CCOc1ccc(CCNC(=O)COC(=O)c2cc(OC)c(OC)c(OC)c2)cc1OCC | - | - | - | - | - | - | .
CNC(=O)c1cc2c(=O)n3cccc(C)c3nc2n(C(C)C)c1=N | - | - | - | - | - | - | .
COc1ccc2nc(C)cc(SCC(NC(C)=O)C(=O)OC(C)C)c2c1 (stereo not given) | . | . | - | . | . | . | .
CCOc1ccc(CN(C)CC(=O)Nc2ccc([N+](=O)[O-])cc2Cl)cc1 | - | - | - | - | - | - | .
O=S(=O)(c1ccc(-c2csc(-c3cccnc3)n2)cc1)N1CCCCC1 | - | 78 | - | - | - | - | -
CCOC(=O)N1CCN(C(=O)c2ccc3c(c2)sc2nc(-c4ccccc4)cn23)CC1 | - | 58.4 | - | - | - | - | -
Clc1ccc(-c2nnc(-c3ccco3)nc2N2CCCCC2)cc1 | - | 64.4 | - | - | - | - | -
CCOc1ccc(N=C(/C(C(=O)C(=O)N2CCOCC2)=C(\O)c2ccccc2)c2ccccc2)cc1 | - | - | - | - | - | . | .
CN1CCN(C(=O)c2ccc(CN(c3ccccc3)S(=O)(=O)c3ccccc3)cc2)CC1 | - | - | - | - | - | - | .
Cc1ccc2c(c1)c1c3n2CCN=C3CCC1 | - | - | - | - | - | - | .
Cc1nc2c(Br)cc(Br)cc2cc1O | - | - | - | - | - | - | .
O=C(CCN1C(=O)c2ccccc2S1(=O)=O)Nc1nc2c(s1)CCCC2 | - | - | - | - | - | - | .
NC(=O)CN(N=Nc1cccc([N+](=O)[O-])c1)c1cccc([N+](=O)[O-])c1 | - | 55 | - | - | - | - | -
Cc1ccc(C(=O)N/N=C\c2ccc[nH]2)cn1 | - | - | - | - | - | - | .
Cc1ccc(C2=CSC3=NNC4(CCCCC4)NN23)cc1 | - | 55 | - | - | - | - | -
CCc1cccc2c(=O)c(C(=O)NCCN3CCOCC3)c[nH]c12 | - | - | - | - | - | - | .
CC(=O)O[C@@H]1C[C@H]2C(C)(C)C(=O)C=C[C@]2(C)[C@H]2CC[C@@]3(C)[C@H](c4ccoc4)OC(=O)[C@H]4O[C@]43[C@@]21C | - | 100 | - | - | - | - | 94
O=[N+]([O-])c1ccccc1S(=O)(=O)Oc1ccc(C(=S)N2CCOCC2)cc1 | - | 81 | - | - | - | - | -
CCOc1ccc(Oc2ccc(C(F)(F)F)cc2N)cc1 | - | 51 | - | - | - | - | -
COc1ccc(CCNC(=O)N2CCOCC2)cc1 | - | - | - | - | - | - | .
COc1cccc(C(=O)OCC(=O)c2c[nH]c3ccccc23)c1O | - | - | - | - | - | - | .
O=C(CN1C(=O)CSC1=O)Nc1ccc(F)c(F)c1F | - | - | - | - | - | - | .
O=S(=O)(CCSc1nc2ccccc2s1)c1nc2ccccc2s1 | - | 100 | - | - | - | - | 54
SMILES | PKD1 inh | L major viab | Avidin bead fluor | GSH fluor | ABCG2 inh | ABCB1 inh | L major 1uM
Nc1c(-c2ccccc2)c(CN2CCOCC2)nn1-c1ccc(C(=O)O)cc1 | - | 66 | - | - | - | - | -
CCOc1ccc(CN(C)CC(=O)Nc2ccc3c(c2)CCC3)cc1OC | - | - | - | - | - | - | .
CC1(C2(O)CC(c3ccccc3)ON2)CCCCC1 (stereo not given) | - | - | - | - | - | - | .
Cc1ccc(C)c(N2CCN(C(=O)c3ccc(CSc4nc5ccncc5[nH]4)cc3)CC2)c1 | - | 89 | - | - | - | - | ?
CC(=O)Nc1cc(C)c(S(C)(=O)=O)c(C)c1 | - | - | - | - | - | - | .
N#CC1=C(c2ccccc2)/C(=C/c2ccccc2)OC1=O | - | 92 | - | - | - | - | -
Cc1c(CCOC(=O)CC23CC4CC(CC(C4)C2)C3)sc[n+]1CC(=O)c1ccccc1 | - | 91 | - | - | - | - | -
CCNC(=S)N(Cc1c(C)noc1C)c1ccccc1 | - | 51 | - | - | - | - | -
C=CCS(=O)(=O)c1nc2ccccc2s1 | - | 101 | - | - | - | - | -
C(=N\Nc1nc(N2CCCC2)nc(N2CCCC2)n1)/c1cccnc1 | - | - | - | - | - | - | .
CC1=Nc2cccc3cccc(c23)N1 | - | 99.8 | - | - | - | - | -
Cc1ccc(S(=O)(=O)NCCNc2ccc([N+](=O)[O-])cc2C(F)(F)F)cc1 | - | - | - | - | - | - | .
CCN(CC)c1ccc(CN2CCCCCC2)cc1 | - | 90 | - | - | - | - | -
COC(=O)c1ccc(COc2ccc(C3C4=C(CCCC4=O)Nc4onc(C)c43)cc2)cc1 (stereo not given) | - | 100 | - | - | . | . | 55
Cc1ccccc1-n1ncc2c([N+](=O)[O-])cc([N+](=O)[O-])cc21 | - | 100 | - | - | - | - | 98
CC(C)(C)Sc1ccc([N+](=O)[O-])cc1C(=O)Nc1ccncc1 | . | . | - | . | . | . | .
CCOC(=O)CNC(=S)N(Cc1ccccc1)Cc1cccnc1 | - | - | - | - | - | - | .
Nc1nn(-c2ccccc2)c(N)c1N=Nc1ccc2c(c1)OCO2 | - | 87 | - | - | - | - | 79
Cc1cc(OCc2nn[nH]n2)c2c(C)c(CC(=O)O)c(=O)oc2c1 | - | - | - | - | . | . | .
CC(=O)Nc1ccc(S(=O)(=O)NCCSCc2ccccc2Cl)cc1 | - | 68.4 | - | - | - | - | -
COc1cc(CO)ccc1OCc1ccc(Cl)nc1 | . | . | - | . | . | . | .
CCSC1=N/C(=C/c2ccsc2)C(=O)N1c1ccccc1 | - | - | - | - | - | - | .
COc1ccc(N2CCN(C(=O)CSc3ccccc3)CC2)cc1 | - | - | - | - | - | - | .
c1ccc(C2OC3c4cccc5cccc(c45)C3N2c2ccccc2)cc1 (stereo not given) | - | - | - | - | - | - | .
CN(C)S(=O)(=O)c1cccc(N=c2scc(-c3ccc4c(c3)NC(=O)CO4)n2CC2CCCO2)c1 (stereo not given) | - | 96 | - | - | - | - | -
SMILES | PKD1 inh | L major viab | Avidin bead fluor | GSH fluor | ABCG2 inh | ABCB1 inh | L major 1uM
Nn1c(-c2ccccc2Cl)nnc1-c1ccccc1Cl | - | 76 | - | 102 | - | - | -
O=C1c2ccccc2CCCC12N=NCC2c1cccc2ccccc12 (stereo not given) | - | 53 | - | - | - | - | -
CCN(CC)CCCNC(=O)C1c2ccccc2Oc2ccccc21 | - | - | - | - | - | - | .
C=CCSC(=C(C#N)C#N)c1cc2c([nH]1)CCCC2 | - | 100 | - | - | - | - | -
Cc1ccc(CNc2ccc(N3CCOCC3)cc2)s1 | - | 81 | - | - | - | - | -
CCCCNc1cc(NC(C)=O)cc2cc(OC)c(OC)cc12 | - | 99.6 | - | - | - | - | -
CCn1c(SCC(=O)N2CCOCC2)nc2oc3c(Cl)cc(Cl)cc3c(=O)c2c1=O | - | 72.2 | - | - | - | - | -
Cc1ccc(NC(=O)C(Cc2ccccc2)NC(=O)c2ccco2)cc1 (stereo not given) | - | - | - | - | - | - | .
